Results as given in ChEMBL document CHEMBL1123929, “Investigation of peripheral cholecystokinin receptor heterogeneity by cyclic and related linear analogues of CCK26-33: synthesis and biological properties” (J Med Chem, 1987).
Non-standard residues stand in square brackets, D forms with d. Residues, ends and D or L forms follow the SMILES beside them. *: point of attachment. sY = N[C@@H](Cc1ccc(OS(=O)(=O)O)cc1)C(=O)O; Nle = CCCC[C@H](N)C(=O)O; Boc = CC(C)(C)OC(=O)*

What was measured:
Rattus norvegicus = organism: Rattus norvegicus; assay: Evaluated for agonist activity measured as amylase secretion by rat pancreas; type: functional
Procedure, shortened: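 Rat pancreas fragments stimulated with peptide (Na salt form). Amylase released into the medium was measured with Phadebas reagent by the Ceska method. EC50 was taken from concentration–response curves. Results are means of three separate experiments, each value in triplicate.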

Cavia porcellus [1] = organism: Cavia porcellus; assay: Evaluated for contractile activities of guinea pig ileum for agonistic activity; type: functional
Procedure, shortened: (§1)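 Isolated guinea pig ileum contraction by the Hutchinson and Dockray method, with atropine present (1.5 mg/L). Agonism was tested by direct contraction. Antagonism was tested against contraction evoked by 3 × 10⁻⁹ M CCK8. Peptides were used as Na salts. Values are mean ± SEM of three separate experiments.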

Cholecystokinin receptor = biological target: T1, Cholecystokinin receptor (Mus musculus, UniProt O08786+P56481); assay: Binding affinity measured by inhibiting [3H]Boc[Nle28,31]CCK27-33 specific binding to Cholecystokinin receptor in mouse brain membranes at a KD concentration of 0.19 nM; type: cell membranes, Membrane
T1 sequence (O08786 whole entry): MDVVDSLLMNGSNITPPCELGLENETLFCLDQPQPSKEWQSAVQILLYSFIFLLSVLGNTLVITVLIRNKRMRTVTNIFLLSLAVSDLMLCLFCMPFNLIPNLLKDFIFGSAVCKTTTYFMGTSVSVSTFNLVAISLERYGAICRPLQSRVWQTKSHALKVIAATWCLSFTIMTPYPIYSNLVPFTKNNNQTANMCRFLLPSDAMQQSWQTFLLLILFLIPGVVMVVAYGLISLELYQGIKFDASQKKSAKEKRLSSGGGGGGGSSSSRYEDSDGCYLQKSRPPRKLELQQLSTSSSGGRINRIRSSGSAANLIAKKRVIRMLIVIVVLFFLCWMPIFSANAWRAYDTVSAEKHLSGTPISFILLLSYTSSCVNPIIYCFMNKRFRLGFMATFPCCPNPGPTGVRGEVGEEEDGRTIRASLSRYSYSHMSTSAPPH
T1 sequence (P56481 whole entry): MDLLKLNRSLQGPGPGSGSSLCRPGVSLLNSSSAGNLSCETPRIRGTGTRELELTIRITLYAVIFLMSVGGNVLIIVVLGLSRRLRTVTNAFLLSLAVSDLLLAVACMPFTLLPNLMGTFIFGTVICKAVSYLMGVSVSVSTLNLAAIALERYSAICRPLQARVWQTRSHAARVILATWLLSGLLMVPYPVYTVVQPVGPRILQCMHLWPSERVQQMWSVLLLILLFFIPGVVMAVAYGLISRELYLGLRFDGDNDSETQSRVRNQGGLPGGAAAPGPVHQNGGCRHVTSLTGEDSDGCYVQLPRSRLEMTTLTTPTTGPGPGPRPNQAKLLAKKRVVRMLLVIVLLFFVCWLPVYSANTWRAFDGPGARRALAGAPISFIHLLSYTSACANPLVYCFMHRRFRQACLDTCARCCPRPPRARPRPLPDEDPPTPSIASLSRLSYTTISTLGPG

Cavia porcellus [2] = organism: Cavia porcellus; assay: Evaluated for contractile activities of guinea pig ileum for antagonistic activity (contraction induced by 3, 10e -9M of CCK-8); type: functional; procedure, shortened: as §1
[3] = biological target: T2, Cholecystokinin receptor type A (Rattus norvegicus, UniProt P30551); assay: Evaluated for binding affinity measured by inhibiting [3H]Boc[Nle28,31]CCK27-33 specific binding to Cholecystokinin receptor in rat pancreas membranes at a KD concentration of 4.4 nM; type: cell membranes, Membrane
T2 sequence (P30551 whole entry): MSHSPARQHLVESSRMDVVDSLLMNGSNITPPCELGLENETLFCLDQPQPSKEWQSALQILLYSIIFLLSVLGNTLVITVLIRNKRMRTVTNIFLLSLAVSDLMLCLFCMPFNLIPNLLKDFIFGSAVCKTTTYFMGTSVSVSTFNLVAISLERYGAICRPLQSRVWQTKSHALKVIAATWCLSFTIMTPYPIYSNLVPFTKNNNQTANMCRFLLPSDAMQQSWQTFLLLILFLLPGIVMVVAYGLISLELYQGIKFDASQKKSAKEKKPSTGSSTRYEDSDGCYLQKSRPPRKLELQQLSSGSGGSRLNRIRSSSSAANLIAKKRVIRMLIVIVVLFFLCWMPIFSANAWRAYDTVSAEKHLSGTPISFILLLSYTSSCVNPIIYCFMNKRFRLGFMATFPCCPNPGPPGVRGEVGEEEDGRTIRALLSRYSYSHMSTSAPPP

`CSCC[C@H](NC(=O)[C@H](Cc1ccc(OS(=O)(=O)O)cc1)NC(=O)[C@@H](N)CC(=O)O)C(=O)NCC(=O)N[C@@H](Cc1c[nH]c2ccccc12)C(=O)N[C@@H](CCSC)C(=O)N[C@@H](CC(=O)O)C(=O)N[C@@H](Cc1ccccc1)C(N)=O` [SINCALIDE] was tested, and the EC50 (Rattus norvegicus) was 0.001 µM, the EC50 (Cavia porcellus [1]) was 0.002 µM and the Ki (Cholecystokinin receptor) was 4.91e-10 M.

In the case of `CCCC[C@H](NC(=O)[C@H](Cc1c[nH]c2ccccc12)NC(=O)[C@H]1CCCCNC(=O)C[C@H](NC(=O)OC(C)(C)C)C(=O)N[C@@H](Cc2ccc(OS(=O)(=O)O)cc2)C(=O)N[C@@H](CCCC)C(=O)N1)C(=O)N[C@@H](CC(=O)O)C(N)=O`, the EC50 (Rattus norvegicus) is reported as over 1 µM, the EC50 (Cavia porcellus [2]) is reported as over 10 µM and the EC50 (Cavia porcellus [1]) is reported as over 10 µM. The Ki (Cholecystokinin receptor) was over 0.00001 M and the Ki [3] was over 10 µM.

Compound `CCCC[C@H](NC(=O)[C@H](Cc1ccc(OS(=O)(=O)O)cc1)NC(=O)OC(C)(C)C)C(=O)NCC(=O)N[C@@H](Cc1c[nH]c2ccccc12)C(=O)N[C@@H](CCCC)C(=O)N[C@@H](CC(=O)O)C(=O)N[C@@H](Cc1ccccc1)C(N)=O` (Boc-[sY][Nle]GW[Nle]DF-NH2) has an EC50 (Rattus norvegicus) of 0.0028 µM, an EC50 (Cavia porcellus [1]) of 0.0032 µM and a Ki (Cholecystokinin receptor) of 1.91e-10 M.

In the case of `CCCC[C@H](NC(=O)[C@H](Cc1c[nH]c2ccccc12)NC(=O)[C@@H](CCCCN)NC(=O)[C@H](CCCC)NC(=O)[C@H](Cc1ccc(OS(=O)(=O)O)cc1)NC(=O)[C@H](CC(=O)O)NC(=O)OC(C)(C)C)C(=O)N[C@@H](CC(=O)O)C(=O)N[C@@H](Cc1ccccc1)C(N)=O`, the EC50 (Rattus norvegicus) is reported as 0.04 µM, the EC50 (Cavia porcellus [2]) is reported as 15 µM and the EC50 (Cavia porcellus [1]) is reported as over 10 µM. The Ki (Cholecystokinin receptor) was 3e-07 M and the Ki [3] was 0.34 µM.

`CCCC[C@H](NC(=O)[C@H](Cc1c[nH]c2ccccc12)NC(=O)[C@@H](CCCCN)NC(=O)[C@H](CCCC)NC(=O)[C@H](Cc1ccc(OS(=O)(=O)O)cc1)NC(=O)[C@H](CC(=O)O)NC(=O)OC(C)(C)C)C(=O)N[C@@H](CC(=O)O)C(N)=O` showed an EC50 (Rattus norvegicus) of over 100 µM, an EC50 (Cavia porcellus [2]) of over 10 µM and an EC50 (Cavia porcellus [1]) of over 10 µM. It also gave a Ki (Cholecystokinin receptor) of over 1e-05 M and a Ki [3] of over 10 µM.
